Data: ChEMBL document CHEMBL1649387, “Synthesis and evaluation of quinonoid compounds against tumor cell lines” (Eur J Med Chem, 2011)

Key:
MDA-MB-435 [1] = experiment: Induction of apoptosis in human MDA-MB-435 cells assessed as apoptotic nuclei at 5 uM after 24 hrs by acridine orange/ethidium bromide staining based fluorescence microscopy in presence of 1-bromoheptane; assay type: functional
Method in brief: (§1)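 Cells exposed 24 h, with or without 24 h pretreatment with 1-bromoheptane. Cell suspension mixed with acridine orange/ethidium bromide (each 100 in PBS) and spread on slide. 300 cells counted per point by fluorescence microscopy to give % apoptotic cells. Mean ± S.E.M. of three experiments.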

SF-295 [2] = experiment: Induction of apoptosis in human SF295 cells assessed as apoptotic nuclei at 5 uM after 24 hrs by acridine orange/ethidium bromide staining based fluorescence microscopy; assay type: functional; method in brief: as §1
PBMC = experiment: Cytotoxicity against human PBMC cells after 72 hrs by Alamar Blue assay; assay type: cell-based
HCT-8 [3] = experiment: Induction of apoptosis in human HCT8 cells assessed as apoptotic nuclei at 5 uM after 24 hrs by acridine orange/ethidium bromide staining based fluorescence microscopy in presence of 1-bromoheptane; assay type: functional; method in brief: as §1
HL-60 [4] = experiment: Induction of apoptosis in human HL60 cells assessed as apoptotic nuclei at 5 uM after 24 hrs by acridine orange/ethidium bromide staining based fluorescence microscopy in presence of 1-bromoheptane; assay type: functional; method in brief: as §1
HL-60 [5] = experiment: Cytotoxicity against human HL60 cells after 72 hrs by MTT assay; assay type: functional, cell-based; conditions: HL-60, 72 h
SF-295 [6] = experiment: Cytotoxicity against human SF295 cells after 72 hrs by MTT assay; assay type: functional, cell-based; conditions: SF-295, 72 h
HL-60 [7] = experiment: Induction of apoptosis in human HL60 cells assessed as apoptotic nuclei at 5 uM after 24 hrs by acridine orange/ethidium bromide staining based fluorescence microscopy; assay type: functional; method in brief: as §1
HCT-8 [8] = experiment: Cytotoxicity against human HCT8 cells after 72 hrs by MTT assay; assay type: functional, cell-based; conditions: HCT-8, 72 h
HCT-8 [9] = experiment: Induction of apoptosis in human HCT8 cells assessed as apoptotic nuclei at 5 uM after 24 hrs by acridine orange/ethidium bromide staining based fluorescence microscopy; assay type: functional; method in brief: as §1
SF-295 [10] = experiment: Induction of apoptosis in human SF295 cells assessed as apoptotic nuclei at 5 uM after 24 hrs by acridine orange/ethidium bromide staining based fluorescence microscopy in presence of 1-bromoheptane; assay type: functional; method in brief: as §1
MDA-MB-435 [11] = experiment: Induction of apoptosis in human MDA-MB-435 cells assessed as apoptotic nuclei at 5 uM after 24 hrs by acridine orange/ethidium bromide staining based fluorescence microscopy; assay type: functional; method in brief: as §1
MDA-MB-435 [12] = experiment: Cytotoxicity against human MDA-MB-435 cells after 72 hrs by MTT assay; assay type: functional, cell-based; conditions: MDA-MB-435, 72 h

| SMILES | Activity (MDA-MB-435 [1]) [%] | Activity (SF-295 [2]) [%] | IC50 (PBMC) [µM] | Activity (HCT-8 [3]) [%] | Activity (HL-60 [4]) [%] | IC50 (HL-60 [5]) [µM] | IC50 (SF-295 [6]) [µM] | Activity (HL-60 [7]) [%] | IC50 (HCT-8 [8]) [µM] | Activity (HCT-8 [9]) [%] | Activity (SF-295 [10]) [%] | Activity (MDA-MB-435 [11]) [%] | IC50 (MDA-MB-435 [12]) [µM] |
| --- | --- | --- | --- | --- | --- | --- | --- | --- | --- | --- | --- | --- | --- |
| Cc1ccccc1-c1nc2ccc3c(c2[nH]1)C(=O)c1ccccc1C3=O | 10.38 | 11.85 | > 14.8 | 9.17 | 10.75 | > 14.8 | > 14.8 | 11.47 | > 14.8 | 5.33 | 13.95 | 6.33 | > 14.8 |
| CC1=C(OC2(C)C(=O)c3ccccc3C2=O)C(=O)c2ccccc2C1=O |  |  | > 14.4 |  |  | > 14.4 | > 14.4 |  | > 14.4 |  |  |  | > 14.4 |
| CC1(C)OC2=C(C(=O)C(=O)c3ccccc32)[C@H](N=[N+]=[N-])[C@H]1Br |  |  | 3.58 |  |  | 1.43 | 1.93 |  | 2.42 |  |  |  | 1.54 |
| Cc1cccc(-c2nc3ccc4c(c3[nH]2)C(=O)c2ccccc2C4=O)c1 | 6.17 | 10.05 | > 14.8 | 7.28 | 6.18 | > 14.8 | > 14.8 | 7.33 | > 14.8 | 12.01 | 7.38 | 9.81 | > 14.8 |
| CC(C)CCC1=C(O)C(=O)C2=C(CCCC2)C1=O |  |  | > 20.1 |  |  | > 20.1 | > 20.1 |  | > 20.1 |  |  |  | > 20.1 |
| O=C1c2ccccc2C(=O)c2c1ccc1nc(-c3cccc(O)c3)[nH]c21 | 13.75 | 13.51 | > 14.7 | 7.25 | 8.17 | > 14.7 | > 14.7 | 10.49 | > 14.7 | 12.73 | 9.66 | 12.51 | > 14.7 |
| COc1cc(-c2nc3ccc4c(c3[nH]2)C(=O)c2ccccc2C4=O)ccc1O |  |  | > 13.6 |  |  | > 13.6 | > 13.6 |  | > 13.6 |  |  |  | > 13.6 |
| CC(C)CC1=C(O)C(=O)C2=C(CCCC2)C1=O |  |  | > 21.4 |  |  | > 21.4 | > 21.4 |  | > 21.4 |  |  |  | > 21.4 |
| O=C1c2ccccc2C(=O)c2c1ccc1nc(-c3ccc(O)cc3)[nH]c21 | 13.07 | 5.93 | > 14.7 | 11.16 | 14.26 | > 14.7 | > 14.7 | 10.7 | > 14.7 | 8.51 | 10.18 | 9.56 | > 14.7 |
| CCCC1=C(O)C(=O)c2ccccc2C1=O |  |  | > 23.1 |  |  | > 23.1 |  |  | > 23.1 |  |  |  | > 23.1 |
| CCCC1=C(OC2(CCC)C(=O)C(=O)C3=C(CCCC3)C2=O)C(=O)C2=C(CCCC2)C1=O (stereo not drawn) | 12.09 | 11.73 | > 11.4 | 11.7 | 11.04 | > 11.4 | > 11.4 | 9.13 | > 11.4 | 9.27 | 13.97 | 8.56 | > 11.4 |
| COc1ccc(-c2cn([C@H]3C4=C(OC(C)(C)[C@@H]3Br)c3ccccc3C(=O)C4=O)nn2)cc1 |  |  | 2.52 |  |  | 1.88 | 3.01 |  | 3.21 |  |  |  | 1.92 |
| C=CCC1=C(OC2(CC=C)C(=O)C(=O)c3ccccc3C2=O)C(=O)c2ccccc2C1=O (stereo not drawn) | 11.36 | 8.3 | > 11.7 | 9.37 | 8.55 | > 11.7 | > 11.7 | 3.91 | > 11.7 | 12.52 | 11.47 | 7.94 | > 11.7 |
| O=C1c2ccccc2C(=O)c2c1ccc1nc(-c3ccccc3)[nH]c21 | 11.44 | 7.32 | > 15.4 | 8.11 | 8.37 | > 15.4 | > 15.4 | 12.59 | > 15.4 | 10.35 | 9.17 | 9.02 | > 15.4 |
| O=C1c2ccccc2C(=O)c2c1ccc1nc(-c3ccc(F)cc3)[nH]c21 |  |  | > 14.6 |  |  | > 14.6 | > 14.6 |  | > 14.6 |  |  |  | > 14.6 |
| CC(C)CCC1=C(OC2(CCC(C)C)C(=O)C(=O)C3=C(CCCC3)C2=O)C(=O)C2=C(CCCC2)C1=O (stereo not drawn) | 13.72 | 8.33 | > 10.1 | 10.33 | 10.62 | > 10.1 | > 10.1 | 10.21 | > 10.1 | 5.85 | 12.06 | 8.38 | > 10.1 |
| CCCC1=C(O)C(=O)C2=C(CCCC2)C1=O |  |  | > 22.7 |  |  | > 22.7 | > 22.7 |  | 3.99 |  |  |  | > 22.7 |
| O=C1c2ccccc2C(=O)c2c1ccc1nc(-c3cccc(F)c3)[nH]c21 |  |  | > 14.6 |  |  | > 14.6 | > 14.6 |  | > 14.6 |  |  |  | > 14.6 |
| CC(C)CC1=C(OC2(CC(C)C)C(=O)C(=O)c3ccccc3C2=O)C(=O)c2ccccc2C1=O (stereo not drawn) |  |  | > 10.9 |  |  | > 10.9 | > 10.9 |  | > 10.9 |  |  |  | > 10.9 |
| CC(C)CC1=C(OC2(CC(C)C)C(=O)C(=O)C3=C(CCCC3)C2=O)C(=O)C2=C(CCCC2)C1=O (stereo not drawn) |  |  | > 10.7 |  |  | > 10.7 | > 10.7 |  | > 10.7 |  |  |  | > 10.7 |
| CC(C)CCC1=C(O)C(=O)c2ccccc2C1=O |  |  | > 20.5 |  |  | > 20.5 | > 20.5 |  | > 20.5 |  |  |  | > 20.5 |
| CC(C)CC1=C(O)C(=O)c2ccccc2C1=O |  |  | > 21.7 |  |  | > 21.7 | > 21.7 |  | > 21.7 |  |  |  | > 21.7 |
| CC1(C)OC2=C(C(=O)C(=O)c3ccccc32)[C@H](n2cc(-c3ccc(Br)cc3)nn2)[C@H]1Br |  |  | 4.01 |  |  | 1.67 | 2.33 |  | 2.24 |  |  |  | 1.99 |
| O=C1c2ccccc2C(=O)c2c1ccc1nc(-c3ccccc3F)[nH]c21 |  |  | > 14.6 |  |  | > 14.6 | > 14.6 |  | > 14.6 |  |  |  | > 14.6 |
| CCCC1=C(OC2(CCC)C(=O)C(=O)c3ccccc3C2=O)C(=O)c2ccccc2C1=O (stereo not drawn) |  |  | > 11.6 |  |  | > 11.6 | > 11.6 |  | > 11.6 |  |  |  | > 11.6 |
| CC1(C)OC2C(=O)c3ccccc3C(=O)C2[C@@H](N=[N+]=[N-])[C@@H]1Br (stereo partly drawn) |  |  | 11.3 |  |  | 5.68 | 13.8 |  | 12.4 |  |  |  | 3.97 |
